Each structure is given as a SMILES string. pIC50: −log10 of the molar value. Activity calls are given as the source filed them. The rule behind the calls is not given here. Where only a bound is given, the exact number is not on record here.

The source of these data is ChEMBL document CHEMBL4014342, “Subtly Modulating Glycogen Synthase Kinase 3 β: Allosteric Inhibitor Development and Their Potential for the Treatment of Chronic Diseases” (J Med Chem, 2017).

Series [1] addresses T1, Glycogen synthase kinase-3 beta (Homo sapiens, UniProt P49841). The series can be described thus: Allosteric inhibition of human recombinant full length N-terminal GST-tagged GSK3beta expressed in fall armyworm Sf9 cells after 30 min in presence of ATP by kinase glo luminescent assay. Summed up: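 Human recombinant GSK-3β (20 ng) with prephosphorylated peptide substrate, 50 μM in the 20 μL substrate mix, and ATP, 2 μM in that mix. Buffer: 50 mM HEPES pH 7.5, 1 mM EDTA, 1 mM EGTA, 15 mM Mg acetate; DMSO ≤1%. Incubated 30 min at 30 °C, then Kinase-Glo added and luminescence read after 10 min.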
Target sequence in this assay (P49841 whole entry): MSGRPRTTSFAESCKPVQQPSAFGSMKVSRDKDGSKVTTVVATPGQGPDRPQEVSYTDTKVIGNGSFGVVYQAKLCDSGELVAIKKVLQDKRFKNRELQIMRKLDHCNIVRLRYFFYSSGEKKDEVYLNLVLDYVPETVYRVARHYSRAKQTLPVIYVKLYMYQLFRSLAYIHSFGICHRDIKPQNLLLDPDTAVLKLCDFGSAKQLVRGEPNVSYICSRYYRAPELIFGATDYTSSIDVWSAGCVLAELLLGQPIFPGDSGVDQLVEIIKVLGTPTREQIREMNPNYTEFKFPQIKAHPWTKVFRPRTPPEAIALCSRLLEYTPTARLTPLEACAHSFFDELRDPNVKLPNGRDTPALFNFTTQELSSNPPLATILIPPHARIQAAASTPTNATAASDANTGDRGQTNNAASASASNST
On the technique in general: Kinase-Glo measures the ATP left after a reaction by luminescence.

The target in series [2] is T1, Glycogen synthase kinase-3 beta. The series can be described thus: Allosteric inhibition of GSK3beta in human LN18 cells assessed as decrease in beta-catenin translocation from cytoplasm to nucleus at 10 uM after 72 hrs by DAPI-satining based confocal microscopic analysis. The format is cell-based. The gist of the method:
(§1)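 LN18 glioblastoma cells (DMEM, 10% FBS, 2 mM glutamine) and SH-SY5Y neuroblastoma cells (DMEM, 10% FBS, 10 mM glutamine; 37 °C, 5% CO2) were grown on glass coverslips and exposed to compound at 10 μM for 72 h, with vehicle controls. Cells were fixed in 4% paraformaldehyde and permeabilized with Triton X-100. β-Catenin was stained with mouse anti-β-catenin and an Alexa-488 secondary, nuclei with DAPI, and localization imaged by confocal microscopy.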
Target sequence in this assay (P49841 whole entry, looked up): as the sequence (P49841 whole entry) above

Series [3] shares this target. In words: Allosteric inhibition of GSK3beta in human […] cells assessed as decrease in beta-catenin translocation from cytoplasm to nucleus at 10 uM after 72 hrs by DAPI-satining based confocal microscopic analysis. Format: cell-based. The gist of the method: as §1
Target sequence in this assay (P49841 whole entry, looked up): as the sequence (P49841 whole entry) above
Series [4] in a line: Cytotoxicity against motor neurons obtained from SMA patient derived iPSC assessed as cell death at >1.25 uM after 7 days. The format is cell-based. Particulars: human, motor neuron, 168 h. The gist of the method: (§2)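 SMA type I/II patient iPSCs were differentiated into motor neurons over 15 days: LDN/SB431542, retinoic acid, BDNF, smoothened agonist, then DAPT/Ara-C. Cells were dissociated onto astrocyte-coated wells in Neurobasal with B27/N2 and BDNF, GDNF and CNTF, and treated 7 days with DMSO or increasing compound concentrations. After fixation, cells were immunostained for Islet1/MAP2 with Hoechst nuclear stain and imaged automatically. Survival is expressed as Islet1+ MN counts relative to DMSO wells, for each line.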

The next series concerns Motor neuron. The series can be described thus: Increase in survival of motor neurons obtained from SMA patient derived iPSC after 7 days by Hoechst 33342-staining based fluorescence assay. The format is functional, cell-based. Conditions: Homo sapiens. The gist of the method: as §2
In series [5] the target is T1, Glycogen synthase kinase-3 beta. In words: Non-competitive allosteric inhibition of human recombinant full length N-terminal GST-tagged GSK3beta expressed in fall armyworm Sf9 cells at 2.5 to 5 uM using GS2 as substrate measured at constant substrate levels and varying ATP levels after 30 mins by ADP-Glo kinase Assay. The gist of the method: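 Human recombinant GSK-3β kinetics with ATP varied from 1 to 50 μM, inhibitor at 2.5 or 5 μM, and GS-2 held constant, stated as 25 μM in the methods and 12.5 μM in the legend. Read by ADP-Glo and analyzed by double-reciprocal plots. Each point is the mean of two experiments, each run in duplicate.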
Target sequence in this assay (P49841 whole entry, looked up): as the sequence (P49841 whole entry) above
Background: ADP-Glo first removes unused ATP, then detects ADP through luciferase.

Series [6] has the same target. In words: Non-competitive allosteric inhibition of human recombinant full length N-terminal GST-tagged GSK3beta expressed in fall armyworm Sf9 cells at 2 to 5 uM using GS2 as substrate measured at varying substrate levels and constant ATP levels after 30 mins by Double-reciprocal plot analysis. The gist of the method:
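Human recombinant GSK-3β kinetics with GS-2 substrate varied from 12.5 to 100 μM, ATP held at 1 μM, and inhibitor at 2 or 5 μM. Analyzed by Lineweaver–Burk double-reciprocal plots. Each point is the mean of two experiments, each run in duplicate.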
Target sequence in this assay (P49841 whole entry, looked up): as the sequence (P49841 whole entry) above

The test system of series [7] is Myoblast. The series can be described thus: Induction of myoblast differentiation in CDM1 patient-derived human primary myoblasts after 4 days by bright field microscopic method. Format: functional, cell-based.
Series [8] deals with Myoblast. In words: Induction of myoblast differentiation in CDM1 patient-derived human primary myoblasts assessed as increase in desmin expression after 4 days by Western blot analysis. Format: functional, cell-based. Summed up: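 CDM1 patient primary myoblasts, about 1,000 repeats and fewer than 15–20 passages, with control myoblasts. Grown in F10-based medium, then switched to fusion medium (DMEM, horse serum, insulin) changed daily. Compound in DMSO was added at different doses with fresh fusion medium each day. After 4 days, myotube RIPA extracts were probed by Western blot for desmin, with actin as control.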
In general terms: Immunoblotting shows a protein as a band on a membrane.

For the molecule `CCCCCCCCCCCC(=O)NNC(=O)c1c(O)c2ccccc2n(CC(C)C)c1=O`, in series [1], the pIC50 (in general, the IC50 on a negative log10 scale, so that one unit is a factor of ten) is less than 4.70.

Take `CCCCCCCCCCCC(=O)NNC(=O)c1c(O)c2ccccc2n(CC)c1=O`: the inhibition entry in [2] and in [3] was “Active” each time. Also, the Activity entry was “Non-Toxic” in series [4] and “Dose-dependent effect” with Motor neuron.

With `Cn1c(=O)c(C(=O)NNCCC#N)c(O)c2ccccc21`, in series [1], the pIC50 was less than 4.70.

For `Cn1c(=O)c(C(=O)NNC(=O)Cc2ccccc2)c(O)c2ccccc21`, the pIC50 in [1] was less than 4.70.

Turning to `CCn1c(=O)c(C(=O)NNC(=O)CCc2c[nH]c3ccccc23)c(O)c2ccccc21`, in series [1], the pIC50 was less than 4.70.

For the molecule `Cn1c(=O)c(C(=O)NNC(=O)CCc2c[nH]c3ccccc23)c(O)c2ccccc21`, the pIC50 in series [1] is less than 4.70.

Consider `CCCCCCNC(=O)c1c(O)c2ccccc2n(C)c1=O`, for which the pIC50 in series [1] was less than 4.70.

As for `CCCCCCCCCCCC(=O)NNC(=O)c1c(O)c2cc(Br)ccc2n(CC)c1=O`, the inhibition entry in [5], in series [6], in series [2] and in series [3] was “Active” throughout. The Activity entry was “Dose-dependent effect” in the series on Myoblast [7], “Non-Toxic” in series [4] and “Dose-dependent effect” in the series with Motor neuron. In the series on Myoblast [8], the result was Active.

As to `Cn1c(=O)c(C(=O)NNC(=O)c2ccccc2)c(O)c2ccccc21`, the pIC50 in [1] was less than 4.70.

Take `CCCCCCCCCCCC(=O)NNC(=O)c1c(O)c2ccccc2n(CC=C(C)C)c1=O`: the pIC50 in series [1] was 5.11.

With `CC(=O)NNC(=O)c1c(O)c2ccccc2n(C)c1=O`, in series [1], the pIC50 is less than 4.70.

Regarding `CCCCCCCCCCCC(=O)NNC(=O)c1c(O)c2ccc(Cl)cc2n(CC)c1=O`, the inhibition result in [5] and in series [6] was “Active” in each case.

Take `CCCCCCCC(=O)NNC(=O)c1c(O)c2ccccc2n(CC)c1=O`: the pIC50 in [1] is less than 4.70.

With `Cn1cc(C2=C(c3ccc(Cl)cc3Cl)C(=O)NC2=O)c2ccccc21`, the inhibition result in [2] and in series [3] was “inactive” throughout.

Consider `Cn1c(=O)c(C(=O)NCC(=O)NCC(=O)OCc2ccccc2)c(O)c2ccccc21`, for which, in series [1], the pIC50 is less than 4.70.

Turning to `CCCCCCCC(=O)NNC(=O)c1c(O)c2ccccc2n(CC=C(C)C)c1=O`, the pIC50 in series [1] was 5.15.

As for `O=C1Cc2c([nH]c3ccc([N+](=O)[O-])cc23)-c2ccccc2N1` [ALSTERPAULLONE], the inhibition result in series [2] and in series [3] was “inactive” in each case. Also, the Activity entry in [4] is “Toxic”.

In the case of `CCn1c(=O)c(C(=O)NNC(=O)CCc2ccc(O)cc2)c(O)c2ccccc21`, the negative-log IC50 (pIC50) in series [1] was less than 4.70.

`CCCCCCCC(=O)NNC(=O)c1c(O)nc2ccccc2c1O`: in series [1], the pIC50 was less than 4.70.

`CCCCCCCC(=O)NNC(=O)c1c(O)c2cc(F)ccc2[nH]c1=O`: the pIC50 in series [1] was less than 4.70.
